Results as given in ChEMBL document CHEMBL3244055, “Synthesis of mono- and bifunctional alpha-methylene lactone systems as potential tumor inhibitors” (1977).
The source made the active and inactive calls. No cut-off for these calls is given here.

What was measured:
[1] = tested on: CCRF-CEM; experiment: Growth inhibition of human CCRF-CEM cells after 48 hrs by cell culture assay; type: functional; details: read-out: ID50 (the source's name)
Procedure, shortened: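 CCRF-CEM human lymphoblastic leukemia cells, which lack cystathionase and need exogenous L-cysteine, grown in culture with test lactone; growth inhibition expressed as ID50 (M).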

[2] = tested on: CCRF-SLT; experiment: Growth inhibition of human CCRF-SLT cells in presence of cystathionine; type: functional, cell-based
Procedure, shortened: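 Cystathionase-containing CCRF-SLT cell line, able to grow on cystathionine, cultured with test lactone in medium supplemented with cystathionine and, in parallel, without it; growth inhibition compared between the two media.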

[3] = tested on: CCRF-CEM; experiment: Growth inhibition of human CCRF-CEM cells after 48 hrs by cell culture assay in presence of 1 x 10^-4 M L-cysteine; type: functional; details: read-out: ID50 (the source's name)

IC50 [1]	IC50 [3]	SMILES	growth inhibition (GI) [2]
2700 nM		C=C1C(=O)O[C@@H]2CC[C@@H](O)[C@H]12 (relative stereo)	
2100 nM		C=C(C(=O)OC)[C@H]1CCC[C@H]2C(=C)C(=O)O[C@H]12 (relative stereo)	
21000 nM		C=C1C(=O)OC(C)(C)C1C (stereo not drawn)	Active
16000 nM		C=C1C(=O)O[C@H]2CCC[C@@H]1C2 (relative stereo)	Active
	34 nM	C=C[C@]12CC[C@H]3C(=C)C(=O)O[C@@H]3[C@H]1C(=C)C(=O)OC2	
	34 nM	C=C1C(=O)OC[C@@]2(CC)CC[C@H]3C(=C)C(=O)O[C@@H]3[C@@H]12	
15000 nM		C=C1C(=O)O[C@@H]2CCC[C@@H](O)[C@H]12 (relative stereo)	Active
	430 nM	C=C[C@@]12COC(=O)C(=C)[C@@H]1[C@H]1OC(=O)C(=C)[C@@H]1[C@@H](O)C2 [VERNOLEPIN]	
680 nM		C=C[C@]12CCCC[C@H]1C(=C)C(=O)OC2 (relative stereo)	
7000 nM		C=C1C(=O)OC[C@H]2[C@H]3CC[C@@H](C3)[C@@H]12	
